Data published in ChEMBL document CHEMBL1144801, “Synthesis of new benzimidazole linked pyrrolo[2,1-c][1,4]benzodiazepine conjugates with efficient DNA-binding affinity and potent cytotoxicity” (Bioorg Med Chem Lett, 2008).
Calls of active or inactive are those of the source. The rule behind the calls is not given here.

Tests used:
DNA = experiment: Binding affinity to calf thymus DNA at 1:5 (compound:DNA) molar ratio in 37degC after 18 hrs by thermal denaturation studies; format: nucleic-acid assay; settings: Bos taurus
Procedure, shortened: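 Calf thymus DNA with ligand at a 1:5 ligand:DNA molar ratio in aqueous 10 mM sodium phosphate + 1 mM EDTA, pH 7.00. Mixtures were incubated at 37 °C and read at 0 h and 18 h. The read-out was the shift in helix melting temperature (ΔTm) relative to CT-DNA alone.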

KM12 = experiment: Cytotoxicity against human KM12 cells; format: functional
ACHN = experiment: Cytotoxicity against human ACHN cells; format: functional
T47D = experiment: Cytotoxicity against human T47D cells; format: functional
COLO 205 = experiment: Cytotoxicity against human COLO205 cells; format: functional
OVCAR-4 = experiment: Cytotoxicity against human OVCAR4 cells; format: functional
M14 = experiment: Cytotoxicity against human M14 cells; format: functional
EKVX = experiment: Cytotoxicity against human EKVX cells; format: functional
K562 = experiment: Cytotoxicity against human K562 cells; format: functional
NCI-H460 = experiment: Cytotoxicity against human NCI-H460 cells; format: functional
CCRF-CEM = experiment: Cytotoxicity against human CCRF-CEM cells; format: functional
SN12C = experiment: Cytotoxicity against human SN12C cells; format: functional
A498 = experiment: Cytotoxicity against human A498 cells; format: functional
DU-145 = experiment: Cytotoxicity against human DU145 cells; format: functional
NCI-H322M = experiment: Cytotoxicity against human NCI-H322M cells; format: functional
Hs-578T = experiment: Cytotoxicity against human HS578T cells; format: functional
RXF 393 = experiment: Cytotoxicity against human RXF393 cells; format: functional
U-251 = experiment: Cytotoxicity against human U251 cells; format: functional
BT-549 = experiment: Cytotoxicity against human BT549 cells; format: functional
HOP-92 = experiment: Cytotoxicity against human HOP92 cells; format: functional
NCI/ADR-RES = experiment: Cytotoxicity against human NCI/ADR-RES cells; format: functional
HCT-15 = experiment: Cytotoxicity against human HCT15 cells; format: functional
Malme-3M = experiment: Cytotoxicity against human MALME3M cells; format: functional
786-0 = experiment: Cytotoxicity against human 786-0 cells; format: functional
MDA-MB-435 = experiment: Cytotoxicity against human MDA-MB-435 cells; format: functional
HCT-116 = experiment: Cytotoxicity against human HCT116 cells; format: functional
SK-MEL-28 = experiment: Cytotoxicity against human SKMEL28 cells; format: functional
NCI-H23 = experiment: Cytotoxicity against human NCI-H23 cells; format: functional
SW-620 = experiment: Cytotoxicity against human SW620 cells; format: functional
SF-268 = experiment: Cytotoxicity against human SF268 cells; format: functional
MDA-MB-468 = experiment: Cytotoxicity against human MDA-MB-468 cells; format: functional
UO-31 = experiment: Cytotoxicity against human UO31 cells; format: functional
OVCAR-8 = experiment: Cytotoxicity against human OVCAR8 cells; format: functional
A549 = experiment: Cytotoxicity against human A549 cells; format: functional
UACC-257 = experiment: Cytotoxicity against human UACC257 cells; format: functional
HT-29 = experiment: Cytotoxicity against human HT29 cells; format: functional
Bacilli = experiment: Inhibition of Bacillus amyloli BamH1 restriction endonuclease-mediated pBR322 cleavage by RED100-restriction endonuclease digestion assay
Procedure, shortened: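 Plasmid pBR322 exposed to the conjugate, then digested with BamH1 (20 U) for 1 h at 37 °C. Cut and uncut products separated by agarose gel electrophoresis and visualized by ethidium bromide staining under UV. Controls were untreated pBR322 and a complete BamH1 digest.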

SK-MEL-2 = experiment: Cytotoxicity against human SKMEL2 cells; format: functional
SF-539 = experiment: Cytotoxicity against human SF539 cells; format: functional
[1] = Cytotoxicity against human HL60(TB) cells; format: functional, HL-60(TB); settings: HL-60
LOX IMVI = experiment: Cytotoxicity against human LOXIMVI cells; format: functional
SNB-19 = experiment: Cytotoxicity against human SNB19 cells; format: functional
OVCAR-5 = experiment: Cytotoxicity against human OVCAR5 cells; format: functional
CAKI-1 = experiment: Cytotoxicity against human CAKI1 cells; format: functional
SK-OV-3 = experiment: Cytotoxicity against human SKOV3 cells; format: functional
[2] = Cytotoxicity against human OVCAR1 cells; format: functional
SK-MEL-5 = experiment: Cytotoxicity against human SKMEL5 cells; format: functional
NCI-H226 = experiment: Cytotoxicity against human NCI-H226 cells; format: functional
HOP-62 = experiment: Cytotoxicity against human HOP62 cells; format: functional
MOLT-4 = experiment: Cytotoxicity against human MOLT4 cells; format: functional
MCF7 = experiment: Cytotoxicity against human MCF7 cells; format: functional
TK-10 = experiment: Cytotoxicity against human TK10 cells; format: functional
NCI-H522 = experiment: Cytotoxicity against human NCI-H522 cells; format: functional
RPMI-8226 = experiment: Cytotoxicity against human RPMI8226 cells; format: functional
OVCAR-3 = experiment: Cytotoxicity against human OVCAR-3 cells; format: functional
MDA-MB-231 = experiment: Cytotoxicity against human MDA-MB-231 cells; format: functional
UACC-62 = experiment: Cytotoxicity against human UACC62 cells; format: functional
SNB-75 = experiment: Cytotoxicity against human SNB75 cells; format: functional
SR = experiment: Cytotoxicity against human SR cells; format: functional
HCC 2998 = experiment: Cytotoxicity against human HCC2998 cells; format: functional

COc1cc2c(cc1OCCCn1c(-c3ccco3)nc3ccccc31)N=C[C@@H]1CCCN1C2=O
ΔTm (DNA): 6.1 °C

COc1cc2c(cc1OCCCCCn1c(-c3ccco3)nc3ccccc31)N=C[C@@H]1CCCN1C2=O
GI50 (KM12): < 10 nM
GI50 (ACHN): < 10 nM
GI50 (T47D): < 10 nM
GI50 (COLO 205): < 10 nM
GI50 (OVCAR-4): < 10 nM
GI50 (M14): < 10 nM
GI50 (EKVX): < 10 nM
GI50 (K562): < 10 nM
GI50 (NCI-H460): < 10 nM
GI50 (CCRF-CEM): < 10 nM
GI50 (SN12C): < 10 nM
GI50 (A498): < 10 nM
ΔTm (DNA): 7 °C
GI50 (DU-145): 20 nM
GI50 (NCI-H322M): 30 nM
GI50 (Hs-578T): < 10 nM
GI50 (RXF 393): < 10 nM
GI50 (U-251): < 10 nM
GI50 (BT-549): < 10 nM
GI50 (HOP-92): 10 nM
GI50 (NCI/ADR-RES): 230 nM
GI50 (HCT-15): 20 nM
GI50 (Malme-3M): 10 nM
GI50 (786-0): < 10 nM
GI50 (MDA-MB-435): < 10 nM
GI50 (HCT-116): < 10 nM
GI50 (SK-MEL-28): < 10 nM
GI50 (NCI-H23): < 10 nM
GI50 (SW-620): < 10 nM
GI50 (SF-268): < 10 nM
GI50 (MDA-MB-468): < 10 nM
GI50 (UO-31): 100 nM
GI50 (OVCAR-8): < 10 nM
GI50 (A549): < 10 nM
GI50 (UACC-257): < 10 nM
GI50 (HT-29): < 10 nM
Activity (Bacilli): Active
GI50 (SK-MEL-2): 20 nM
GI50 (SF-539): < 10 nM
GI50 [1]: < 10 nM
GI50 (LOX IMVI): < 10 nM
GI50 (SNB-19): < 10 nM
GI50 (OVCAR-5): < 10 nM
GI50 (CAKI-1): < 10 nM
GI50 (SK-OV-3): < 10 nM
GI50 [2]: 10 nM
GI50 (SK-MEL-5): < 10 nM
GI50 (NCI-H226): < 10 nM
GI50 (HOP-62): < 10 nM
GI50 (MOLT-4): < 10 nM
GI50 (MCF7): < 10 nM
GI50 (TK-10): 10 nM
GI50 (NCI-H522): < 10 nM
GI50 (RPMI-8226): < 10 nM
GI50 (OVCAR-3): < 10 nM
GI50 (MDA-MB-231): 10 nM
GI50 (UACC-62): < 10 nM
GI50 (SNB-75): < 10 nM
GI50 (SR): < 10 nM

COc1cc2c(cc1OCCCCCn1c(-c3cccs3)nc3ccccc31)N=C[C@@H]1CCCN1C2=O
ΔTm (DNA): 6.1 °C

COc1cc2c(cc1OCCCCn1c(-c3ccco3)nc3ccccc31)N=C[C@@H]1CCCN1C2=O
ΔTm (DNA): 0 °C
Activity (Bacilli): inactive

COc1cc2c(cc1OCCCCCn1c(-c3cccs3)nc3ccccc31)NC(=O)[C@@H]1CCCN1C2=O
ΔTm (DNA): 0.8 °C

COc1cc2c(cc1O)N=C[C@@H]1CCCN1C2=O
ΔTm (DNA): 0.7 °C

COc1cc2c(cc1OCCCn1c(-c3ccco3)nc3ccccc31)NC(=O)[C@@H]1CCCN1C2=O
ΔTm (DNA): 0.7 °C

COc1cc2c(cc1OCCCn1c(-c3cccs3)nc3ccccc31)N=C[C@@H]1CCCN1C2=O
ΔTm (DNA): 5.1 °C

COc1cc2c(cc1OCCCCn1c(-c3cccs3)nc3ccccc31)N=C[C@@H]1CCCN1C2=O
GI50 (KM12): 1920 nM
GI50 (ACHN): 2810 nM
GI50 (T47D): 500 nM
GI50 (COLO 205): 1070 nM
GI50 (OVCAR-4): 1610 nM
GI50 (M14): 1350 nM
GI50 (EKVX): 3360 nM
GI50 (K562): 15500 nM
GI50 (NCI-H460): 1550 nM
GI50 (CCRF-CEM): 240 nM
GI50 (SN12C): 2500 nM
GI50 (A498): 1680 nM
ΔTm (DNA): 1 °C
GI50 (DU-145): 1320 nM
GI50 (NCI-H322M): 2700 nM
GI50 (Hs-578T): 1700 nM
GI50 (RXF 393): 1340 nM
GI50 (HCC 2998): 2080 nM
GI50 (U-251): 1770 nM
GI50 (BT-549): 410 nM
GI50 (HOP-92): 1330 nM
GI50 (NCI/ADR-RES): 3240 nM
GI50 (HCT-15): 3190 nM
GI50 (Malme-3M): 1740 nM
GI50 (786-0): 1710 nM
GI50 (MDA-MB-435): 1390 nM
GI50 (HCT-116): 1750 nM
GI50 (SK-MEL-28): 1530 nM
GI50 (NCI-H23): 2050 nM
GI50 (SW-620): 1840 nM
GI50 (SF-268): 1800 nM
GI50 (MDA-MB-468): 330 nM
GI50 (UO-31): 1230 nM
GI50 (OVCAR-8): 2580 nM
GI50 (A549): 3220 nM
GI50 (UACC-257): 2540 nM
GI50 (HT-29): 1970 nM
GI50 (SK-MEL-2): 1470 nM
GI50 (SF-539): 1720 nM
GI50 [1]: 5180 nM
GI50 (LOX IMVI): 780 nM
GI50 (SNB-19): 1530 nM
GI50 (OVCAR-5): 3270 nM
GI50 (CAKI-1): 940 nM
GI50 (SK-OV-3): 3320 nM
GI50 [2]: 750 nM
GI50 (SK-MEL-5): 1090 nM
GI50 (NCI-H226): 2130 nM
GI50 (MOLT-4): 3790 nM
GI50 (MCF7): 660 nM
GI50 (TK-10): 2090 nM
GI50 (NCI-H522): 1040 nM
GI50 (RPMI-8226): 310 nM
GI50 (OVCAR-3): 1720 nM
GI50 (MDA-MB-231): 1390 nM
GI50 (UACC-62): 1570 nM
GI50 (SNB-75): 1220 nM
GI50 (SR): 450 nM
